Experiments:
RPA70N [1] = target: T1, RPA70N (Homo sapiens, UniProt P27694); assay: NMR-based titration, binding to RPA70N; details: linked compound vs fragments
RPA70N [2] = target: T1, RPA70N; assay: ATRIP-based FPA competition assay; assay type: binding; details: from FPA-derived Kd
How it was run: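 Competitive fluorescence polarization anisotropy. Buffer: 50 mM HEPES, 75 mM NaCl, 5 mM DTT, pH 7.5, 5% DMSO. Test compound run as 10-point 3-fold series, 500–0.025 µM final. 4-parameter logistic IC50 converted to Kd.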

`Cc1cccc(-n2nc(C(=O)O)cc2-c2ccc(OCc3ccc(-c4ccc(C(=O)O)o4)cc3)cc2)c1` [compound 7, 5-(4-((4-(5-Carboxyfuran-2-yl)benzyl)oxy)phenyl)-1-(m-tolyl)-1H-pyrazole-3-carboxylic acid] was tested, and the “increase in affinity with respect to the starting fragments” value (RPA70N [1]) was over 20 fold.
In the case of `O=C(O)c1cc(-c2ccc(CNC(=S)c3ccc(-c4ccc(C(=O)O)o4)cc3Cl)cc2)n(-c2ccc(Cl)c(Cl)c2)n1` [compound 8, 5-(4-((4-(5-Carboxyfuran-2-yl)-2-chlorophenylthioamido)methyl)phenyl)-1-(3,4-dichlorophenyl)-1H-pyrazole-3-carboxylic acid], the “ligand efficiency (LE)” value (RPA70N [2]) is reported as 0.23.
In the case of `O=C(O)c1cc(-c2ccc(CNC(=O)c3ccc(-c4ccc(C(=O)O)o4)cc3Cl)cc2)n(-c2ccc(Cl)c(Cl)c2)n1` [compound 22, 5-(4-((4-(5-Carboxyfuran-2-yl)-2-chlorobenzamido)methyl)phenyl)-1-(3,4-dichlorophenyl)-1H-pyrazole-3-carboxylic acid], the “ligand efficiency (LE)” value (RPA70N [2]) is reported as 0.18.

— article PMC3932990 (Journal of medicinal chemistry, 2013)
